These results are taken from ChEMBL document CHEMBL1131436, “Repaglinide and related hypoglycemic benzoic acid derivatives” (1998).

Experiment [1] concerns Rattus norvegicus. The experiment can be described thus: Maximum % decrease of blood glucose (deltaBG) was observed within 0.5 hour after administration orally at 0.1 mg/kg dose to fasted adult female rats versus a control group. The format is functional. As to conditions: route oral.
The subject of experiment [2] is Rattus norvegicus. Kind of experiment: Maximum % decrease of blood glucose (deltaBG) was observed within 3 hour after administration orally at 0.1 mg/kg dose to fasted adult female rats versus a control group. The class given is functional. Particulars: route oral. An outline of the steps: (§1)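 Female Wistar rats (Chbb THOM, SPF, 200-220 g), fasted 24 h, dosed orally by gavage as suspension in 1.5% Tylose methylcellulose (10 mL/kg). Whole blood from retrobulbar plexus under light halothane, deproteinized with 0.33 M HClO4; glucose by hexokinase/G6PDH, hourly up to 4 h. % decrease vs control group (N = 7), Student's t-test, P ≤ 0.05.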

Experiment [3] concerns Rattus norvegicus. The experiment can be described thus: Maximum % decrease of blood glucose (deltaBG) was observed within 2 hour after administration orally at 0.1 mg/kg dose to fasted adult female rats versus a control group. The format is functional. As to conditions: route oral. An outline of the steps:
as §1

Experiment [4] concerns Rattus norvegicus. The experiment can be described thus: Maximum % decrease of blood glucose (deltaBG) was observed within 4 hour after administration orally at 0.1 mg/kg dose to fasted adult female rats versus a control group. The format is functional. As to conditions: route oral. An outline of the steps:
as §1

The subject of experiment [5] is Rattus norvegicus. Kind of experiment: Half-maximal effective dose was measured on rat blood glucose after administrating at 4 hr. The class given is functional. An outline of the steps:
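Adult fasted female Wistar rats (Chbb THOM, SPF, 200-220 g), food withdrawn 24 h; oral gavage of suspension in 1.5% Tylose (methylcellulose), 10 mL/kg. Retrobulbar blood under light halothane; glucose by hexokinase/G6PDH after HClO4 deproteinization, hourly to 4 h. ED50 from fit of glucose vs dose, y = b + [a × k/(k + x^nH)], Hill coefficient nH.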

Experiment [6] deals with Rattus norvegicus. Kind of experiment: Maximum % decrease of blood glucose (deltaBG) was observed within 1 hour after administration orally at 0.1 mg/kg dose to fasted adult female rats versus a control group. The format is functional. As to conditions: route oral. In outline:
as §1

The test system of experiment [7] is Rattus norvegicus. The experiment can be described thus: Maximum % decrease of blood glucose (deltaBG) was observed within 4 hour after administration orally at 0.01 mg/kg dose to fasted adult female rats versus a control group. The format is functional. As to conditions: route oral. In outline:
as §1

Experiment [8] concerns Rattus norvegicus. The experiment can be described thus: Maximum % decrease of blood glucose (deltaBG) was observed within 4 hour after administration orally at 0.5 mg/kg dose to fasted adult female rats versus a control group. The class given is functional. Particulars: route oral. An outline of the steps:
as §1

Experiment [9] has as its system Rattus norvegicus. The experiment can be described thus: Maximum % decrease of blood glucose (deltaBG) was observed within 4 hour after administration orally at 0.25 mg/kg dose to fasted adult female rats versus a control group. The format is functional. Particulars: route oral. In outline: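 Adult female Wistar rats (Chbb THOM, SPF; 200-220 g) fasted 24 h, N=7 per group. Compound suspended in 1.5% methylcellulose (Tylose) and dosed by oral gavage at 10 mL/kg. Retrobulbar blood was drawn under light halothane hourly for up to 4 h. Glucose was read by hexokinase/G6PDH after HClO4 deproteinisation. Value is the maximum % fall versus vehicle controls; Student's t-test, P ≤ 0.05.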

The subject of experiment [10] is Rattus norvegicus. The experiment can be described thus: Maximum % decrease of blood glucose (deltaBG) was observed within 4 hour after administration orally at 1 mg/kg dose to fasted adult female rats versus a control group. The format is functional. Particulars: route oral. In outline: as §1
Experiment [11] has as its system Rattus norvegicus. The experiment can be described thus: Maximum % decrease of blood glucose (deltaBG) was observed within 4 hour after administration orally at 0.3 mg/kg dose to fasted adult female rats versus a control group. The class given is functional. As to conditions: route oral. An outline of the steps: as §1
The test system of experiment [12] is Rattus norvegicus. The experiment can be described thus: Maximum % decrease of blood glucose (deltaBG) was observed within 4 hour after administration orally at 10 mg/kg dose to fasted adult female rats versus a control group; NS =' not significant'. The format is functional, organism-based. The arrangement: dose 10 mg/kg. In outline: as §1
In experiment [13] the test system is Rattus norvegicus. Kind of experiment: Maximum % decrease of blood glucose (deltaBG) was observed within 4 hour after administration orally at 100 mg/kg dose to fasted adult female rats versus a control group. The class given is functional. Particulars: route oral. In outline:
as §1

Experiment [14] has as its system Rattus norvegicus. Kind of experiment: Maximum % decrease of blood glucose (deltaBG) was observed within 4 hour after administration orally at 5 mg/kg dose to fasted adult female rats versus a control group. As to conditions: route oral. The format is functional. An outline of the steps:
as §1

Experiment [15] deals with Rattus norvegicus. The experiment can be described thus: Maximum % decrease of blood glucose (deltaBG) was observed within 4 hour after administration orally at 25 mg/kg dose to fasted adult female rats versus a control group. The class given is functional. Particulars: route oral. An outline of the steps: as §1
In experiment [16] the test system is Rattus norvegicus. The experiment can be described thus: Maximum % decrease of blood glucose (deltaBG) was observed within 4 hour after administration orally at 0.01 mg/kg dose to fasted adult female rats versus a control group; NS =' not significant'. The class given is functional, organism-based. The arrangement: dose 0.01 mg/kg. In outline:
as §1

Experiment [17] has as its system Rattus norvegicus. The experiment can be described thus: Maximum % decrease of blood glucose (deltaBG) was observed within 4 hour after administration orally at 0.4 mg/kg dose to fasted adult female rats versus a control group. The class given is functional. Particulars: route oral. In outline: as §1
For experiment [18], the system named is Rattus norvegicus. Kind of experiment: Maximum % decrease of blood glucose (deltaBG) was observed within 4 hour after administration orally at 1 mg/kg dose to fasted adult female rats versus a control group; NS =' not significant'. The arrangement: dose 1 mg/kg. The class given is functional, organism-based. An outline of the steps: as §1
Experiment [19] concerns Rattus norvegicus. The experiment can be described thus: Maximum % decrease of blood glucose (deltaBG) was observed within 1 hour after administration orally at 0.5 mg/kg dose to fasted adult female rats versus a control group. Particulars: route oral. The class given is functional. An outline of the steps: as §1
Experiment [20] concerns Rattus norvegicus. The experiment can be described thus: Maximum % decrease of blood glucose (deltaBG) was observed within 4 hour after administration orally at 0.1 mg/kg dose to fasted adult female rats versus a control group; NS =' not significant'. The class given is functional, organism-based. Further details: dose 0.1 mg/kg. An outline of the steps:
as §1

For experiment [21], the system named is Rattus norvegicus. Kind of experiment: Maximum % decrease of blood glucose (deltaBG) was observed within 3 hour after administration orally at 0.1 mg/kg dose to fasted adult female rats versus a control group; NS =' not significant'. Further details: dose 0.1 mg/kg. The format is functional, organism-based. An outline of the steps:
as §1

For experiment [22], the system named is Rattus norvegicus. Kind of experiment: Maximum % decrease of blood glucose (deltaBG) was observed within 3 hour after administration orally at 0.5 mg/kg dose to fasted adult female rats versus a control group. The format is functional. Particulars: route oral. In outline:
as §1

Experiment [23] deals with Rattus norvegicus. The experiment can be described thus: Maximum % decrease of blood glucose (deltaBG) was observed within 2 hour after administration orally at 0.5 mg/kg dose to fasted adult female rats versus a control group. The class given is functional. Particulars: route oral. In outline:
as §1

The mark [24] stands for this setting: Rattus norvegicus, Blood, 4 h, read-out: ED50.

“And” between values parts separate entries of the source, which are not always exact repeats. Identical values can stand only once.

Broadly, the ED50 is the midpoint of the dose-response relation.

Take `CCOc1cc(CC(=O)N[C@@H](CC(C)C)c2ccccc2N2CCCCC2)ccc1C(=O)O` (stereo in doubt; (S)-6al) [REPAGLINIDE]: the “Delta BG” value in the experiment with Rattus norvegicus [1] is given as -42%; in the experiment on Rattus norvegicus [2] it was -34%; with Rattus norvegicus [3], -40%; with Rattus norvegicus [4] (0.1 mg/kg), -47%; in the experiment with Rattus norvegicus [6], -47%; in the experiment with Rattus norvegicus [7], -21%. Also, the ED50 with Rattus norvegicus [5] was determined as 0.01 mg/kg.

For `O=C(O)c1ccc(CCNC(=O)c2cc(Cl)ccc2N2CCCCCCCC2)cc1`, the “Delta BG” value in the experiment with Rattus norvegicus [8] is -33%; in the experiment on Rattus norvegicus [9], -13% and -18%; in the experiment on Rattus norvegicus [10] (1 mg/kg), -40% and -39%. For the same molecule, the median effective dose (ED50) in the experiment on Rattus norvegicus [5] (setting [24]) came out at 0.38 mg/kg.

As for `CCC1=C(C)CN(C(=O)NCCc2ccc(S(=O)(=O)NC(=O)N[C@H]3CC[C@H](C)CC3)cc2)C1=O` [GLIMEPIRIDE], the “Delta BG” value is given as -8% with Rattus norvegicus [1]; -14% in the experiment with Rattus norvegicus [2]; -35% in the experiment on Rattus norvegicus [11]; -18% in the experiment on Rattus norvegicus [3]; -18% in the experiment on Rattus norvegicus [4]; -17% with Rattus norvegicus [6]. In addition, the ED50 in the experiment with Rattus norvegicus [5] (setting [24]) came to 0.182 mg/kg.

As for `CC(NC(=O)Cc1ccc(S(N)(=O)=O)cc1)c1ccccc1N1CCCCC1` (configuration not stated), the “Delta BG” value in the experiment on Rattus norvegicus [12] was “Not significant”.

Take `O=C(O)c1ccc(CCNC(=O)c2cccc(Cl)c2)cc1`: the “Delta BG” value in the experiment with Rattus norvegicus [13] is -23%.

As for `CC(NC(=O)Cc1ccc(C(=O)O)cc1)c1ccccc1N1CCCCC1` (configuration not stated), the “Delta BG” value with Rattus norvegicus [8] is -31%; in the experiment on Rattus norvegicus [4], -13%; with Rattus norvegicus [14] it was -49%; with Rattus norvegicus [10], -41%. For the same molecule, the 50% effective dose (ED50) in the experiment on Rattus norvegicus [5] and in the experiment on Rattus norvegicus [5] (setting [24]) was 0.3 mg/kg each time.

As to `CCN(CC)c1ccc(Cl)cc1C(=O)NCCc1ccc(C(=O)O)cc1`, the “Delta BG” value in the experiment on Rattus norvegicus [15] is reported as -35%.

Regarding `CN(C)c1ccc(Cl)cc1C(=O)NCCc1ccc(C(=O)O)cc1`, the “Delta BG” value in the experiment on Rattus norvegicus [15] was -28%.

For `CC(C)(NC(=O)Cc1ccc(C(=O)O)cc1)c1cc(Cl)ccc1N1CCCCC1`, the “Delta BG” value in the experiment on Rattus norvegicus [12] is “Not significant”.

For the molecule `CCOc1cc(CC(=O)NC(CC)c2ccccc2N2CCCCC2)ccc1C(=O)O` (configuration not stated), the “Delta BG” value with Rattus norvegicus [16] was “Not significant”; with Rattus norvegicus [4] it was -42%.

`O=C(Cc1ccc(C(=O)O)cc1)N[C@@H](c1ccccc1)c1ccccc1N1CCCCC1`: in the experiment on Rattus norvegicus [17], the “Delta BG” value is given as -33%.

As to `O=C(O)c1ccc(CCNC(=O)c2cc(Cl)ccc2N2CCCCC2)cc1`, the results for the “Delta BG” value with Rattus norvegicus [14] and with Rattus norvegicus [18] were -37% and “Not significant”, respectively.

For `CCCC(NC(=O)Cc1ccc(C(=O)O)c(OC)c1)c1ccccc1N1CCCCC1` (configuration not stated), the “Delta BG” value in the experiment on Rattus norvegicus [19] was -42%; in the experiment on Rattus norvegicus [8], -31%; with Rattus norvegicus [20] it was “Not significant”; with Rattus norvegicus [1] it was -38%; in the experiment on Rattus norvegicus [21] it was “Not significant”; in the experiment on Rattus norvegicus [3], -27%. The “Delta BG” value is listed as -43% in the experiment on Rattus norvegicus [4], -37% with Rattus norvegicus [22], -39% in the experiment with Rattus norvegicus [23] and -43% in the experiment with Rattus norvegicus [6].

`CCOc1cc(CC(=O)N[C@@H](CC(C)C)c2ccccc2N2CCCCC2)ccc1C(=O)O` (stereo in doubt; 6al) [REPAGLINIDE]: the entries for the “Delta BG” value in the experiment on Rattus norvegicus [4] (0.1 mg/kg) and in the experiment on Rattus norvegicus [7] were -44% and -19%, respectively. Also, in the experiment with Rattus norvegicus [5], the median effective dose (ED50) worked out at 0.022 mg/kg.
